Test results reported in ChEMBL document CHEMBL5058577, “EUbOPEN Chemogenomics Library 2 (Multiplex)” (2022).

Tested on: Fibroblast
Experiment: Multiplex assay against human fibroblast
Type: toxicity, cell-based
How it was run: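 Phenotypes for tubulin, mitochondrial mass and membrane permeability are expressed as per cents of healthy-nucleus cells. Cells were stained live at seeding with Hoechst33342, BioTracker Green Microtubule Cytoskeleton Dye, MitoTracker Red and Annexin V Alexa Fluor 680, then imaged after compound addition on a CQ1 microscope at 37°C and 5% CO2. Machine-learning gating in CellPathfinder separated Hoechst high-intensity objects from normal cells, divided normal cells by nuclear state (healthy, pyknosed, fragmented) and divided pyknosed cells into mitotic or apoptotic.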

[1] = 12 h, 1 µM, compound concentration 1 uM, replicate 1
[2] = 12 h, 1 µM, compound concentration 1 uM, replicate 2
[3] = 12 h, 10 µM, compound concentration 10 uM, replicate 1
[4] = 12 h, 10 µM, compound concentration 10 uM, replicate 2
[5] = 24 h, 1 µM, compound concentration 1 uM, replicate 1
[6] = 24 h, 1 µM, compound concentration 1 uM, replicate 2
[7] = 24 h, 10 µM, compound concentration 10 uM, replicate 1
[8] = 24 h, 10 µM, compound concentration 10 uM, replicate 2
[9] = 48 h, 1 µM, compound concentration 1 uM, replicate 1
[10] = 48 h, 1 µM, compound concentration 1 uM, replicate 2
[11] = 48 h, 10 µM, compound concentration 10 uM, replicate 1
[12] = 48 h, 10 µM, compound concentration 10 uM, replicate 2

CC(C)(C)c1ccc(CSc2cnn(C(C)(C)C)c(=O)c2Cl)cc1 [PYRIDABEN]
Population Apoptotic (%) [1]: 46%
Population Fragmented Nuclei (%) [1]: 15%
Population Healthy Nuclei (%) [1]: 66%
Population Hoechst High Intensity Objects (%) [1]: 1%
Population Membrane Permeable-Phenotype (%) [1]: 3%
Population Mitochondria Different-Phenotype (%) [1]: 1%
Population Mitotic Cells (%) [1]: 53%
Population Normal (%) [1]: 98%
Population Pyknosed Nuclei (%) [1]: 17%
Population Tubulin-Different-Phenotype (%) [1]: 28%
Total Cell Count [1]: 148
Population Apoptotic (%) [2]: 44%
Population Fragmented Nuclei (%) [2]: 27%
Population Healthy Nuclei (%) [2]: 47%
Population Hoechst High Intensity Objects (%) [2]: 4%
Population Membrane Permeable-Phenotype (%) [2]: 12%
Population Mitochondria Different-Phenotype (%) [2]: 7%
Population Mitotic Cells (%) [2]: 55%
Population Normal (%) [2]: 95%
Population Pyknosed Nuclei (%) [2]: 25%
Population Tubulin-Different-Phenotype (%) [2]: 57%
Total Cell Count [2]: 142
Population Apoptotic (%) [3]: 25%
Population Fragmented Nuclei (%) [3]: 11%
Population Healthy Nuclei (%) [3]: 68%
Population Hoechst High Intensity Objects (%) [3]: 4%
Population Membrane Permeable-Phenotype (%) [3]: 2%
Population Mitochondria Different-Phenotype (%) [3]: 5%
Population Mitotic Cells (%) [3]: 74%
Population Normal (%) [3]: 95%
Population Pyknosed Nuclei (%) [3]: 20%
Population Tubulin-Different-Phenotype (%) [3]: 35%
Total Cell Count [3]: 139
Population Apoptotic (%) [4]: 47%
Population Fragmented Nuclei (%) [4]: 25%
Population Healthy Nuclei (%) [4]: 49%
Population Hoechst High Intensity Objects (%) [4]: 1%
Population Membrane Permeable-Phenotype (%) [4]: 12%
Population Mitochondria Different-Phenotype (%) [4]: 4%
Population Mitotic Cells (%) [4]: 52%
Population Normal (%) [4]: 98%
Population Pyknosed Nuclei (%) [4]: 25%
Population Tubulin-Different-Phenotype (%) [4]: 54%
Total Cell Count [4]: 136
Population Apoptotic (%) [5]: 35%
Population Fragmented Nuclei (%) [5]: 17%
Population Healthy Nuclei (%) [5]: 71%
Population Hoechst High Intensity Objects (%) [5]: 0%
Population Membrane Permeable-Phenotype (%) [5]: 0%
Population Mitochondria Different-Phenotype (%) [5]: 2%
Population Mitotic Cells (%) [5]: 64%
Population Normal (%) [5]: 99%
Population Pyknosed Nuclei (%) [5]: 11%
Population Tubulin-Different-Phenotype (%) [5]: 20%
Total Cell Count [5]: 148
Population Apoptotic (%) [6]: 36%
Population Fragmented Nuclei (%) [6]: 30%
Population Healthy Nuclei (%) [6]: 48%
Population Hoechst High Intensity Objects (%) [6]: 4%
Population Membrane Permeable-Phenotype (%) [6]: 7%
Population Mitochondria Different-Phenotype (%) [6]: 8%
Population Mitotic Cells (%) [6]: 63%
Population Normal (%) [6]: 95%
Population Pyknosed Nuclei (%) [6]: 21%
Population Tubulin-Different-Phenotype (%) [6]: 50%
Population Apoptotic (%) [7]: 56%
Population Fragmented Nuclei (%) [7]: 13%
Population Healthy Nuclei (%) [7]: 62%
Population Hoechst High Intensity Objects (%) [7]: 2%
Population Membrane Permeable-Phenotype (%) [7]: 1%
Population Mitochondria Different-Phenotype (%) [7]: 7%
Population Mitotic Cells (%) [7]: 43%
Population Normal (%) [7]: 97%
Population Pyknosed Nuclei (%) [7]: 23%
Population Tubulin-Different-Phenotype (%) [7]: 40%
Total Cell Count [7]: 139
Population Apoptotic (%) [8]: 54%
Population Fragmented Nuclei (%) [8]: 28%
Population Healthy Nuclei (%) [8]: 48%
Population Hoechst High Intensity Objects (%) [8]: 0%
Population Membrane Permeable-Phenotype (%) [8]: 9%
Population Mitochondria Different-Phenotype (%) [8]: 9%
Population Mitotic Cells (%) [8]: 45%
Population Normal (%) [8]: 99%
Population Pyknosed Nuclei (%) [8]: 22%
Population Tubulin-Different-Phenotype (%) [8]: 53%
Total Cell Count [8]: 136
Population Apoptotic (%) [9]: 50%
Population Fragmented Nuclei (%) [9]: 27%
Population Healthy Nuclei (%) [9]: 62%
Population Hoechst High Intensity Objects (%) [9]: 1%
Population Membrane Permeable-Phenotype (%) [9]: 0%
Population Mitochondria Different-Phenotype (%) [9]: 4%
Population Mitotic Cells (%) [9]: 50%
Population Normal (%) [9]: 98%
Population Pyknosed Nuclei (%) [9]: 9%
Population Tubulin-Different-Phenotype (%) [9]: 28%
Total Cell Count [9]: 164
Population Apoptotic (%) [10]: 45%
Population Fragmented Nuclei (%) [10]: 43%
Population Healthy Nuclei (%) [10]: 41%
Population Hoechst High Intensity Objects (%) [10]: 4%
Population Membrane Permeable-Phenotype (%) [10]: 6%
Population Mitochondria Different-Phenotype (%) [10]: 15%
Population Mitotic Cells (%) [10]: 54%
Population Normal (%) [10]: 95%
Population Pyknosed Nuclei (%) [10]: 15%
Population Tubulin-Different-Phenotype (%) [10]: 63%
Total Cell Count [10]: 153
Population Apoptotic (%) [11]: 72%
Population Fragmented Nuclei (%) [11]: 19%
Population Healthy Nuclei (%) [11]: 62%
Population Hoechst High Intensity Objects (%) [11]: 4%
Population Membrane Permeable-Phenotype (%) [11]: 0%
Population Mitochondria Different-Phenotype (%) [11]: 8%
Population Mitotic Cells (%) [11]: 28%
Population Normal (%) [11]: 95%
Population Pyknosed Nuclei (%) [11]: 18%
Population Tubulin-Different-Phenotype (%) [11]: 49%
Total Cell Count [11]: 143
Population Apoptotic (%) [12]: 63%
Population Fragmented Nuclei (%) [12]: 36%
Population Healthy Nuclei (%) [12]: 48%
Population Hoechst High Intensity Objects (%) [12]: 5%
Population Membrane Permeable-Phenotype (%) [12]: 8%
Population Mitochondria Different-Phenotype (%) [12]: 10%
Population Mitotic Cells (%) [12]: 36%
Population Normal (%) [12]: 94%
Population Pyknosed Nuclei (%) [12]: 15%
Population Tubulin-Different-Phenotype (%) [12]: 58%
Total Cell Count [12]: 131

Cc1c(Cc2ccc3ccccc3n2)c2cc(F)ccc2n1CC(=O)O [TIMAPIPRANT]
Population Apoptotic (%) [1]: 41%
Population Fragmented Nuclei (%) [1]: 12%
Population Healthy Nuclei (%) [1]: 67%
Population Hoechst High Intensity Objects (%) [1]: 5%
Population Membrane Permeable-Phenotype (%) [1]: 1%
Population Mitochondria Different-Phenotype (%) [1]: 7%
Population Mitotic Cells (%) [1]: 58%
Population Normal (%) [1]: 94%
Population Pyknosed Nuclei (%) [1]: 19%
Population Tubulin-Different-Phenotype (%) [1]: 26%
Total Cell Count [1]: 171
Population Apoptotic (%) [2]: 33%
Population Fragmented Nuclei (%) [2]: 28%
Population Healthy Nuclei (%) [2]: 49%
Population Membrane Permeable-Phenotype (%) [2]: 9%
Population Mitochondria Different-Phenotype (%) [2]: 4%
Population Mitotic Cells (%) [2]: 66%
Population Pyknosed Nuclei (%) [2]: 22%
Population Tubulin-Different-Phenotype (%) [2]: 43%
Total Cell Count [2]: 142
Population Apoptotic (%) [3]: 66%
Population Fragmented Nuclei (%) [3]: 13%
Population Healthy Nuclei (%) [3]: 77%
Population Hoechst High Intensity Objects (%) [3]: 2%
Population Membrane Permeable-Phenotype (%) [3]: 0%
Population Mitochondria Different-Phenotype (%) [3]: 7%
Population Mitotic Cells (%) [3]: 33%
Population Normal (%) [3]: 97%
Population Pyknosed Nuclei (%) [3]: 8%
Population Tubulin-Different-Phenotype (%) [3]: 35%
Total Cell Count [3]: 147
Population Apoptotic (%) [4]: 53%
Population Fragmented Nuclei (%) [4]: 26%
Population Healthy Nuclei (%) [4]: 53%
Population Hoechst High Intensity Objects (%) [4]: 5%
Population Membrane Permeable-Phenotype (%) [4]: 1%
Population Mitotic Cells (%) [4]: 46%
Population Normal (%) [4]: 95%
Population Pyknosed Nuclei (%) [4]: 19%
Population Tubulin-Different-Phenotype (%) [4]: 43%
Total Cell Count [4]: 160
Population Apoptotic (%) [5]: 33%
Population Fragmented Nuclei (%) [5]: 9%
Population Healthy Nuclei (%) [5]: 73%
Population Hoechst High Intensity Objects (%) [5]: 1%
Population Membrane Permeable-Phenotype (%) [5]: 3%
Population Mitochondria Different-Phenotype (%) [5]: 2%
Population Mitotic Cells (%) [5]: 66%
Population Normal (%) [5]: 98%
Population Pyknosed Nuclei (%) [5]: 17%
Population Tubulin-Different-Phenotype (%) [5]: 26%
Total Cell Count [5]: 158
Population Apoptotic (%) [6]: 47%
Population Fragmented Nuclei (%) [6]: 30%
Population Healthy Nuclei (%) [6]: 52%
Population Hoechst High Intensity Objects (%) [6]: 5%
Population Membrane Permeable-Phenotype (%) [6]: 7%
Population Mitochondria Different-Phenotype (%) [6]: 4%
Population Mitotic Cells (%) [6]: 52%
Population Normal (%) [6]: 94%
Population Tubulin-Different-Phenotype (%) [6]: 38%
Total Cell Count [6]: 142
Population Apoptotic (%) [7]: 66%
Population Fragmented Nuclei (%) [7]: 14%
Population Healthy Nuclei (%) [7]: 77%
Population Hoechst High Intensity Objects (%) [7]: 2%
Population Membrane Permeable-Phenotype (%) [7]: 0%
Population Mitochondria Different-Phenotype (%) [7]: 6%
Population Mitotic Cells (%) [7]: 33%
Population Normal (%) [7]: 97%
Population Pyknosed Nuclei (%) [7]: 8%
Population Tubulin-Different-Phenotype (%) [7]: 30%
Total Cell Count [7]: 150
Population Apoptotic (%) [8]: 52%
Population Fragmented Nuclei (%) [8]: 29%
Population Healthy Nuclei (%) [8]: 58%
Population Hoechst High Intensity Objects (%) [8]: 7%
Population Membrane Permeable-Phenotype (%) [8]: 3%
Population Mitochondria Different-Phenotype (%) [8]: 10%
Population Mitotic Cells (%) [8]: 47%
Population Normal (%) [8]: 92%
Population Pyknosed Nuclei (%) [8]: 12%
Population Tubulin-Different-Phenotype (%) [8]: 52%
Total Cell Count [8]: 164
Population Apoptotic (%) [9]: 72%
Population Fragmented Nuclei (%) [9]: 15%
Population Healthy Nuclei (%) [9]: 72%
Population Hoechst High Intensity Objects (%) [9]: 7%
Population Membrane Permeable-Phenotype (%) [9]: 0%
Population Mitochondria Different-Phenotype (%) [9]: 2%
Population Mitotic Cells (%) [9]: 27%
Population Normal (%) [9]: 92%
Population Pyknosed Nuclei (%) [9]: 12%
Population Tubulin-Different-Phenotype (%) [9]: 25%
Total Cell Count [9]: 162
Population Apoptotic (%) [10]: 61%
Population Fragmented Nuclei (%) [10]: 36%
Population Healthy Nuclei (%) [10]: 48%
Population Hoechst High Intensity Objects (%) [10]: 6%
Population Membrane Permeable-Phenotype (%) [10]: 2%
Population Mitochondria Different-Phenotype (%) [10]: 1%
Population Mitotic Cells (%) [10]: 38%
Population Normal (%) [10]: 94%
Population Pyknosed Nuclei (%) [10]: 14%
Population Tubulin-Different-Phenotype (%) [10]: 34%
Total Cell Count [10]: 150
Population Apoptotic (%) [11]: 66%
Population Fragmented Nuclei (%) [11]: 18%
Population Healthy Nuclei (%) [11]: 75%
Population Hoechst High Intensity Objects (%) [11]: 5%
Population Membrane Permeable-Phenotype (%) [11]: 0%
Population Mitochondria Different-Phenotype (%) [11]: 3%
Population Mitotic Cells (%) [11]: 33%
Population Normal (%) [11]: 94%
Population Pyknosed Nuclei (%) [11]: 6%
Population Tubulin-Different-Phenotype (%) [11]: 31%
Total Cell Count [11]: 152
Population Apoptotic (%) [12]: 60%
Population Fragmented Nuclei (%) [12]: 30%
Population Healthy Nuclei (%) [12]: 59%
Population Hoechst High Intensity Objects (%) [12]: 2%
Population Membrane Permeable-Phenotype (%) [12]: 1%
Population Mitochondria Different-Phenotype (%) [12]: 1%
Population Mitotic Cells (%) [12]: 40%
Population Normal (%) [12]: 97%
Population Pyknosed Nuclei (%) [12]: 9%
Population Tubulin-Different-Phenotype (%) [12]: 37%
Total Cell Count [12]: 157
